Measured values: ChEMBL document CHEMBL3108772, “Discovery of Potent and Orally Active p53-MDM2 Inhibitors RO5353 and RO2468 for Potential Clinical Development” (ACS Med Chem Lett, 2014)
Values belong to the compound of their own block, whether it stands above or below them. The source made the active and inactive calls. The rule behind the calls is not given here.

What was measured:
[1] = test system: SW480; assay: Antiproliferative activity against human SW480 cells expressing p53 mutant by MTT assay
[2] = test system: SJSA-1; assay: Antiproliferative activity against human SJSA cells expressing wild-type p53 by MTT assay
[3] = test system: RKO; assay: Antiproliferative activity against human RKO cells expressing wild-type p53 by MTT assay; assay type: functional, cell-based
Summary of the method: (§1)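 MTT antiproliferation assay in human cancer lines: SJSA, HCT116 and RKO are wild-type p53; SW480 is mutant p53. IC50 came from one experiment run in duplicate.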

[4] = test system: HCT-116; assay: Antiproliferative activity against human HCT116 cells expressing wild-type p53 by MTT assay; assay type: functional, cell-based; summary of the method: as §1
[5] = test system: Mus musculus; assay: Toxicity in nude mouse xenografted with human SJSA1 cells assessed as body weight loss at 3 to 20 mg/kg, po qd administered for 2 weeks; assay type: organism-based, SJSA-1; design: dose 3-20 mg/kg, route oral; details: in vivo, 336 h
[6] = test system: SJSA-1; assay: Antitumor activity against human SJSA1 cells xenografted in nude mouse assessed as tumor growth inhibition at 3 mg/kg, po qd administered for 2 weeks; assay type: functional, organism-based; design: dose 3 mg/kg
[7] = test system: SJSA-1; assay: Antitumor activity against human SJSA1 cells xenografted in nude mouse assessed as tumor regression at 10 mg/kg, po qd administered for 2 weeks; assay type: functional, organism-based; design: dose 10 mg/kg
[8] = Oral bioavailability in C57 mouse at 5 mg/kg; assay type: ADME, organism-based; details: in vivo
Summary of the method: (§2)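 Single-dose PK in male C57 mice, given orally (PO) or intravenously (IV). Plasma exposure (AUC normalized to dose, Cmax) was taken from the oral arms. Clearance and t1/2 were taken from the IV arms. F is oral bioavailability.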

[9] = Apparent terminal half life in C57 mouse at 2 mg/kg, iv; assay type: ADME, organism-based; design: dose 2 mg/kg, route intravenous; details: in vivo, read-out: betat1/2(app) (converted); summary of the method: as §2
[10] = Total plasma clearance in C57 mouse at 2 mg/kg, iv; assay type: ADME, organism-based; design: dose 2 mg/kg, route intravenous; summary of the method: as §2
[11] = Cmax in C57 mouse at 5 mg/kg, po; assay type: ADME, organism-based; design: dose 5 mg/kg, route oral; details: in vivo; summary of the method: as §2
[12] = test system: Mus musculus; assay: AUC/dose in C57 mouse at 5 mg/kg, po; assay type: ADME, organism-based, Plasma; design: dose 5 mg/kg, route oral; details: in vivo; summary of the method: as §2
[13] = Intrinsic clearance in human liver microsomes at […] preincubated for 5 mins followed by NADPH addition by LC-MS/MS analysis; assay type: ADME; details: read-out: CLH
[14] = test system: SJSA-1; assay: Antiproliferative activity against human SJSA cells expressing wild-type p53 by MTT assay
[15] = test system: SJSA-1; assay: Antitumor activity against human SJSA1 cells xenografted in nude mouse assessed as tumor regression at 6.25 mg/kg, po qd administered for 2 weeks; assay type: functional, organism-based; design: dose 6.25 mg/kg
[16] = Oral bioavailability in C57 mouse at 25 mg/kg; assay type: ADME, organism-based; details: in vivo; summary of the method: as §2
[17] = Apparent terminal half life in C57 mouse at 0.64 mg/kg, iv; assay type: ADME, organism-based; design: dose 0.64 mg/kg, route intravenous; details: in vivo, read-out: betat1/2(app) (converted); summary of the method: as §2
[18] = Total plasma clearance in C57 mouse at 0.64 mg/kg, iv; assay type: ADME, organism-based; design: dose 0.64 mg/kg, route intravenous; summary of the method: as §2
[19] = Cmax in C57 mouse at 25 mg/kg, po; assay type: ADME, organism-based; design: dose 25 mg/kg, route oral; details: in vivo; summary of the method: as §2
[20] = test system: Mus musculus; assay: AUC/dose in C57 mouse at 25 mg/kg, po; assay type: ADME, organism-based, Plasma; design: dose 25 mg/kg, route oral; details: in vivo; summary of the method: as §2
[21] = Oral bioavailability in C57 mouse at 10 mg/kg; assay type: ADME, organism-based; details: in vivo; summary of the method: as §2
[22] = Apparent terminal half life in C57 mouse at 2.5 mg/kg, iv; assay type: ADME, organism-based; design: dose 2.5 mg/kg, route intravenous; details: in vivo, read-out: betat1/2(app) (converted); summary of the method: as §2
[23] = Total plasma clearance in C57 mouse at 2.5 mg/kg, iv; assay type: ADME, organism-based; design: dose 2.5 mg/kg, route intravenous; summary of the method: as §2
[24] = Cmax in C57 mouse at 10 mg/kg, po; assay type: ADME, organism-based; design: dose 10 mg/kg, route oral; details: in vivo; summary of the method: as §2
[25] = test system: Mus musculus; assay: AUC/dose in C57 mouse at 10 mg/kg, po; assay type: ADME, organism-based, Plasma; design: dose 10 mg/kg, route oral; details: in vivo; summary of the method: as §2

Compound: COc1cc(C(=O)O)ccc1NC(=O)[C@@H]1N[C@@H](CC(C)(C)C)[C@@]2(C(=O)Nc3nc(Cl)ncc32)[C@H]1c1cccc(Cl)c1F (racemic)
- IC50 [1]: > 30 µM
- IC50 [2]: 0.1 µM

Compound: COc1cc(C(N)=O)ccc1NC(=O)[C@@H]1N[C@@H](CC(C)(C)C)[C@@]2(C(=O)Nc3cc(Cl)ncc32)[C@H]1c1cccc(Cl)c1F
- Activity [3]: Active
- Activity [4]: Active
- Activity [5]: Non-toxic
- TGI [6]: Active
- Activity [7]: Active
- bioavailability [8]: 46%
- half-life [9]: 3 h
- clearance [10]: 1.8 mL/min/kg
- Cmax [11]: 2100 ng/mL
- AUC/dose [12]: 4.2 µg·h/mL/mg/kg
- CLint scaled [13]: 10.2 mL/min/kg
- Activity [14]: Active

Compound: COc1cc(C(=O)O)ccc1NC(=O)[C@@H]1N[C@@H](CC(C)(C)C)[C@@]2(C(=O)Nc3ncccc32)[C@H]1c1cccc(Cl)c1F (racemic)
- IC50 [1]: > 30 µM
- IC50 [2]: 1.37 µM

Compound: COc1cc(C(=O)O)ccc1NC(=O)[C@@H]1N[C@@H](CC(C)(C)C)[C@@]2(C(=O)Nc3cc(Cl)cnc32)[C@H]1c1cccc(Cl)c1F (racemic)
- IC50 [1]: > 30 µM
- IC50 [2]: 0.061 µM

Compound: COc1cc(C(N)=O)ccc1NC(=O)[C@@H]1N[C@@H](CC(C)(C)C)[C@@]2(C(=O)Nc3cc(Cl)sc32)[C@H]1c1cccc(Cl)c1F
- Activity [3]: Active
- Activity [4]: Active
- Activity [5]: Non-toxic
- TGI [6]: Active
- Activity [7]: Active
- bioavailability [21]: 92%
- half-life [22]: 3 h
- clearance [23]: 9.9 mL/min/kg
- Cmax [24]: 1300 ng/mL
- AUC/dose [25]: 1.5 µg·h/mL/mg/kg
- CLint scaled [13]: 2 mL/min/kg
- Activity [14]: Active

Compound: COc1cc(C(=O)O)ccc1NC(=O)[C@@H]1N[C@@H](CC(C)(C)C)[C@@]2(C(=O)Nc3ccncc32)[C@H]1c1cccc(Cl)c1F (racemic)
- IC50 [1]: > 30 µM
- IC50 [2]: 22.7 µM

Compound: COc1cc(C(=O)O)ccc1NC(=O)C1NC(CC(C)(C)C)C2(C(=O)Nc3cc(Cl)sc32)C1c1cccc(Cl)c1F (racemic)
- IC50 [1]: 29.3 µM
- IC50 [2]: 0.009 µM

Compound: COc1cc(C(=O)O)ccc1NC(=O)[C@@H]1N[C@@H](CC(C)(C)C)[C@@]2(C(=O)Nc3nc(Cl)ccc32)[C@H]1c1cccc(Cl)c1F (racemic)
- IC50 [1]: 15.4 µM
- IC50 [2]: 0.045 µM

Compound: COc1cc(C(=O)O)ccc1NC(=O)[C@@H]1N[C@@H](CC(C)(C)C)[C@@]2(C(=O)Nc3cc(Cl)ncc32)[C@H]1c1cccc(Cl)c1F (racemic)
- IC50 [1]: > 30 µM
- IC50 [2]: 0.043 µM

Compound: COc1cc(C(=O)O)ccc1NC(=O)[C@@H]1N[C@@H](CC(C)(C)C)[C@@]2(C(=O)Nc3cc(Cl)sc32)[C@H]1c1cccc(Cl)c1F
- Activity [3]: Active
- Activity [4]: Active
- bioavailability [21]: 32%
- half-life [22]: 1.68 h
- clearance [23]: 68.6 mL/min/kg
- Cmax [24]: 300 ng/mL
- AUC/dose [25]: 0.08 µg·h/mL/mg/kg
- Activity [14]: Active

Continued by falling IC50 [1], values first:

- IC50 [1]: 13.4 µM
- IC50 [2]: 2.11 µM
Compound: COc1cc(C(N)=O)ccc1NC(=O)[C@@H]1N[C@@H](CC(C)(C)C)[C@@]2(C(=O)Nc3ccncc32)[C@H]1c1cccc(Cl)c1F (racemic)

- IC50 [1]: 12.8 µM
- IC50 [2]: 0.014 µM
Compound: COc1cc(C(N)=O)ccc1NC(=O)C1NC(CC(C)(C)C)C2(C(=O)Nc3cc(Cl)ncc32)C1c1cccc(Cl)c1F (racemic)

- IC50 [1]: 10.7 µM
- IC50 [2]: 0.09 µM
Compound: COc1cc(C(N)=O)ccc1NC(=O)[C@@H]1N[C@@H](CC(C)(C)C)[C@@]2(C(=O)Nc3nc(Cl)ncc32)[C@H]1c1cccc(Cl)c1F (racemic)

- IC50 [1]: 7.87 µM
- IC50 [2]: 0.011 µM
Compound: COc1cc(C(N)=O)ccc1NC(=O)C1NC(CC(C)(C)C)C2(C(=O)Nc3cc(Cl)sc32)C1c1cccc(Cl)c1F (racemic)

- IC50 [1]: 5.9 µM
- IC50 [2]: 0.042 µM
Compound: COc1cc(C(N)=O)ccc1NC(=O)[C@@H]1N[C@@H](CC(C)(C)C)[C@@]2(C(=O)Nc3cc(Cl)cnc32)[C@H]1c1cccc(Cl)c1F (racemic)

- IC50 [1]: 5.26 µM
- IC50 [2]: 0.067 µM
Compound: COc1cc(C(N)=O)ccc1NC(=O)[C@@H]1N[C@@H](CC(C)(C)C)[C@@]2(C(=O)Nc3nc(Cl)ccc32)[C@H]1c1cccc(Cl)c1F (racemic)

- bioavailability [16]: 92%
- half-life [17]: 7.1 h
- clearance [18]: 5.8 mL/min/kg
- Cmax [19]: 5800 ng/mL
- AUC/dose [20]: 3.7 µg·h/mL/mg/kg
- CLint scaled [13]: 7.5 mL/min/kg
- IC50 [1]: 5.19 µM
- IC50 [2]: 0.013 µM
Compound: COc1cc(C(N)=O)ccc1NC(=O)[C@@H]1N[C@@H](CC(C)(C)C)[C@@]2(C(=O)Nc3cc(Cl)ccc32)[C@H]1c1cccc(Cl)c1F
- Activity [15]: Active
